Data published in ChEMBL document CHEMBL4177580, “New 5-HT1A, 5HT2A and 5HT2C receptor ligands containing a picolinic nucleus: Synthesis, in vitro and in vivo pharmacological evaluation” (Bioorg Med Chem, 2017).
Calls of active or inactive are those of the source.

Legend:
[1] = biological target: T1, 5-hydroxytryptamine receptor 1A (Rattus norvegicus, UniProt P19327); test: Displacement of [3H]-8-OH-DPAT from serotonin 5-HT1A receptor in Sprague-Dawley rat brain cortex homogenates incubated for 30 mins by liquid scintillation spectrometry
T1 sequence (P19327 whole entry): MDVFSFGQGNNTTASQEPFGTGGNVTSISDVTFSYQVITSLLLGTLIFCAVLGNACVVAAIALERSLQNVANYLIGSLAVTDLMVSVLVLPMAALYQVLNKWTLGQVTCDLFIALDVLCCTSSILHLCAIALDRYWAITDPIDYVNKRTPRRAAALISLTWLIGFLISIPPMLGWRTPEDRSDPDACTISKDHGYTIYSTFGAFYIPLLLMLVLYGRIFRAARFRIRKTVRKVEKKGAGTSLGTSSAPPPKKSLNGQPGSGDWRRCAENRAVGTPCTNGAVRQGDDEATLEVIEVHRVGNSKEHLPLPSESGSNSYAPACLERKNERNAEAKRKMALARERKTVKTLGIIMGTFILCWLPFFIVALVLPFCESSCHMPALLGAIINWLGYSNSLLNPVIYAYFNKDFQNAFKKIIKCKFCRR

[2] = biological target: 5-hydroxytryptamine receptor 2A (Rattus norvegicus, UniProt P14842); test: Displacement of [3H]ketanserin from serotonin 5-HT2A receptor in Sprague-Dawley rat brain cortex homogenates incubated for 15 mins by liquid scintillation spectrometry
Chain of 5-hydroxytryptamine receptor 2A (P14842 whole entry): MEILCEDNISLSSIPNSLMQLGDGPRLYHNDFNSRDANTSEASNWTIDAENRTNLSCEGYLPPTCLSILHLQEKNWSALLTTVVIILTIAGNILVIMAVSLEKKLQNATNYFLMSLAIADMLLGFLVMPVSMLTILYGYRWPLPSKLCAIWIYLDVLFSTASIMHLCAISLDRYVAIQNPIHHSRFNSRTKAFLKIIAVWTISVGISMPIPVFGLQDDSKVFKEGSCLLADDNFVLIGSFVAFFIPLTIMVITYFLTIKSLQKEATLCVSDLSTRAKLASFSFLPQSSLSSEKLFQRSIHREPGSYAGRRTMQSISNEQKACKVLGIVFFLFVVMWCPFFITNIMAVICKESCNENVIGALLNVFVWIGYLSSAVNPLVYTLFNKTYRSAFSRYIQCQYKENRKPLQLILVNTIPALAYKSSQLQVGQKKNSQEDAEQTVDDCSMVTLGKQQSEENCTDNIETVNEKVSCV

[3] = biological target: T2, 5-hydroxytryptamine receptor 2C (Rattus norvegicus, UniProt P08909); test: Displacement of [3H]mesulergine from serotonin 5-HT2C receptor in Sprague-Dawley rat brain cortex homogenates incubated for 15 mins by liquid scintillation spectrometry
T2 sequence (P08909 whole entry): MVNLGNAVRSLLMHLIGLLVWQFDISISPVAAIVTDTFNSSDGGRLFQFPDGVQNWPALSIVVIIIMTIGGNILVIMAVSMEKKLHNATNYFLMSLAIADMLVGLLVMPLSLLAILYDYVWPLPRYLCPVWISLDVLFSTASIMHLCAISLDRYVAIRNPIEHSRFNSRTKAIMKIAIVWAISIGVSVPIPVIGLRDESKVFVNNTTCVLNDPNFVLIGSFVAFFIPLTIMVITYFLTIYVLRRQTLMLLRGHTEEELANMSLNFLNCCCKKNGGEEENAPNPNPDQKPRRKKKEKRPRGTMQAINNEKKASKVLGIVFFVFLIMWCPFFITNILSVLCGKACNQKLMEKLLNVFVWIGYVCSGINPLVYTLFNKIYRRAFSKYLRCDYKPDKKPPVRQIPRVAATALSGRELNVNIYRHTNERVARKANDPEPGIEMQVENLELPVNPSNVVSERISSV

Mus musculus [4] = test: Toxicity in Swiss albino mouse assessed as effect on motor coordination at 3.75 to 15 mg/kg, ip dosed 60 mins before test by Chimney test; assay type: organism-based; conditions: in vivo, 1 h
Procedure, shortened: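 Chimney test in male Swiss mice after i.p. dosing 60 min earlier: impairment defined as failure to climb backwards up a tube (3 cm inner diameter, 25 cm long) within 60 s. Animals pre-trained once daily for 3 days. One-way ANOVA with Dunnett's.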

Mus musculus [5] = test: Induction of hypothermia in normothermic Swiss albino mouse assessed as reduction in body temperature at 30 mg/kg, ip measured after 120 mins post dose; assay type: functional, organism-based
Procedure, shortened: (§1)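 Normothermic male Swiss mice; rectal thermistor readings over 180 min. Baseline is the mean of readings 60 and 30 min before dosing; readings at 30, 60, 90, 120 min post-injection; Δt = tf − ti. Test compounds i.p. (DMSO/methylcellulose); 8-OH-DPAT (5 mg/kg) and WAY 100635 (0.1 mg/kg) s.c. in water. Two-way ANOVA, Bonferroni.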

Mus musculus [6] = test: Inhibition of 8-OH-DPAT-induced hypothermia in Swiss albino mouse at 30 mg/kg, ip measured after 120 mins post dose co-treated with 8-OH-DPAT; assay type: functional, organism-based; procedure, shortened: as §1
Mus musculus [7] = test: Antidepressant-like activity in Swiss albino mouse assessed as reduction in immobility time at 7.5 mg/kg, ip dosed 1 hr before test by forced swimming test; assay type: functional, organism-based
Procedure, shortened: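 Male Swiss albino mice (18–24 g), compound i.p. in 0.1% DMSO/0.5% methylcellulose 1 h pre-test. Porsolt swim: cylinder 25 cm high, 10 cm diameter, 10 cm water at 23–25°C, 6 min session; immobility scored over last 4 min. Blind observer; one-way ANOVA with Dunnett's; mean ± SEM.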

Mus musculus [8] = test: Antidepressant-like activity in Swiss albino mouse assessed as reduction in immobility time at 15 mg/kg, ip dosed 1 hr before test by forced swimming test; assay type: functional, organism-based
Procedure, shortened: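 Male Swiss albino mice (18-24 g). The reference drug was diluted in saline and given ip (10 ml/kg) 1 h before testing. Each mouse swam for 6 min in a cylinder (25 cm high, 10 cm diameter) holding 10 cm of water at 23-25°C. Immobility was timed over the last 4 min. Data are mean ± SEM, analysed by one-way ANOVA with Dunnett's test.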

Mus musculus [9] = test: Toxicity in Swiss albino mouse assessed as reduction in spontaneous locomotor activity at 7.5 mg/kg, ip dosed 60 mins before test; assay type: organism-based; conditions: in vivo, 1 h
Procedure, shortened: (§2)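 Spontaneous locomotion: mice dosed i.p. 60 min before being placed individually in an actometer for 30 min. Distance travelled read at 6 and 30 min. Cages cleaned with 70% ethanol between animals. One-way ANOVA with Dunnett's; mean ± SEM of one experiment.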

Mus musculus [10] = test: Toxicity in Swiss albino mouse assessed as reduction in spontaneous locomotor activity at 15 mg/kg, ip dosed 60 mins before test; assay type: organism-based; conditions: in vivo, 1 h; procedure, shortened: as §2
Mus musculus [11] = test: Anxiolytic-like activity in Swiss albino mouse assessed as increase in time spent in open arms at 3.75 to 15 mg/kg measured for 5 mins test period by elevated plus maze test; assay type: functional, organism-based
Rattus norvegicus [12] = test: In-vivo 5-HT1A receptor agonist activity in Wistar rat assessed as induction of lower lip retraction by measuring lower lip retraction score at 30 mg/kg, ip dosed 15 mins before test (reference value: 0.0 +/- 0.0)
Rattus norvegicus [13] = test: In-vivo 5-HT1A receptor agonist activity in Wistar rat assessed as induction of lower lip retraction by measuring lower lip retraction score at 1 mg/kg, ip dosed 15 mins before test co-treated with 0.3 mg/kg, ip WAY100635
Rattus norvegicus [14] = test: In-vivo 5-HT1A receptor antagonist activity in Wistar rat assessed as reduction in 8-OH-DPAT-stimulated induction of lower lip retraction by measuring lower lip retraction score at 30 mg/kg, ip dosed 15 mins before test (reference value: 2.875 +/- 0.08183)
Mus musculus [15] = test: Inhibition of 8-OH-DPAT-induced hypothermia in Swiss albino mouse at 0.1 mg/kg, ip measured after 120 mins post dose co-treated with 8-OH-DPAT; assay type: functional, organism-based
Rattus norvegicus [16] = test: In-vivo 5-HT1A receptor agonist activity in Wistar rat assessed as induction of lower lip retraction by measuring lower lip retraction score at 0.3 mg/kg, ip dosed 15 mins before test (reference value: 0.0 +/- 0.0)
Rattus norvegicus [17] = test: In-vivo 5-HT1A receptor antagonist activity in Wistar rat assessed as reduction in 8-OH-DPAT-stimulated induction of lower lip retraction by measuring lower lip retraction score at 0.3 mg/kg, ip dosed 15 mins before test (reference value: 2.875 +/- 0.08183)

O=C(NCCN1CCN(c2ncccn2)CC1)c1ccccn1
Ki [1]: 0.046 nM
Ki [2]: > 10 µM
Ki [3]: > 10 µM
Activity (Mus musculus [4]): Non-Toxic
Activity (Mus musculus [5]): inactive
inhibition (Mus musculus [6]): Active
Activity (Mus musculus [7]): Active
Activity (Mus musculus [8]): Active
Activity (Mus musculus [9]): Non-Toxic
Activity (Mus musculus [10]): Non-Toxic
Activity (Mus musculus [11]): Active
Activity_index (Rattus norvegicus [12]): 2.714
Activity (Rattus norvegicus [13]): inactive
Activity_index (Rattus norvegicus [14]): 2

COc1ccccc1N1CCN(CCN(C(=O)C2CCCCC2)c2ccccn2)CC1 [WAY-100,635]
inhibition (Mus musculus [15]): Active
Activity_index (Rattus norvegicus [16]): 0
Activity_index (Rattus norvegicus [17]): 1.667
